Where “and” joins values, the source holds several entries; their conditions need not be identical. Equal values may be shown once.
Tests used:
[1] = test system: CBP/p300 HAT activity; conditions: cited from earlier work
[2] = target: isolated CBP bromodomain (Homo sapiens, UniProt Q92793); assay: NanoBRET, NanoLuc CBP bromodomain / Halo-tagged Histone H3.3; format: cell-based; conditions: read-out: cellular IC50, construct containing the bromodomain only
[3] = test system: 5HT1; conditions: both stereoisomers; low µM region
[4] = target: T1, CBP bromodomain (Homo sapiens, UniProt Q92793); conditions: read-out: IC50 displacing H3K56ac from the CBP binding site; AlphaScreen, H3K56ac peptide
T1 sequence (Q92793 1085-1192 limits assumed): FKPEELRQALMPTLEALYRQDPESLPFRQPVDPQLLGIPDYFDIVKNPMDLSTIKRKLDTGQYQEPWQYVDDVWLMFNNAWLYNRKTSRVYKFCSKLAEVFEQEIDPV

[5] = test system: MLL-AF9 expressing blasts; assay: extreme limiting dilution analysis; format: cell-based, mouse; conditions: 5µM for 3 days; vehicle 1/2.3
Outline: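 MLL-AF9 leukemic blasts from diseased mice were exposed ex vivo to 5 µM test compound or DMSO for 3 days, then plated at limiting dilution (highest dose 10 cells). A limiting dilution model fitted on a log-fraction plot gave stem cell frequency with 95% confidence intervals. Groups were compared by an overall chi-square test.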

[6] = test system: MLL-AF9+ AML cells; assay: cell surface marker expression after liquid culture exposure; format: cell-based, mouse; conditions: 5 µM, 3 days
[7] = test system: 12 stimulated primary human co-cultured cell types; assay: BioMAP panel of stimulated primary co-cultured cell types; format: cell-based
Outline: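 BioMAP profiling in four human haematopoietic co-culture systems, each treated with test compound: Sag and LPS (peripheral blood mononuclear cells with venular endothelial cells), BT (B cells with peripheral blood mononuclear cells), and IMphg (venular endothelial cells with M1 macrophages). Marker protein read-outs were monitored.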

[8] = test system: primary murine MLL-AF9+ leukemic blasts; assay: WST1 cytotoxicity assay; format: cell-based, mouse
Outline: (§1)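 WST1 cytotoxicity assay. Cells were murine bone marrow cells immortalized by retroviral MLL-CBP expression, or MLL-AF9 leukemic blasts isolated from mice transplanted with bone marrow retrovirally expressing that oncogene. Signal was expressed as mean percentage of vehicle-treated cells ±SD, n=4; ANOVA with Dunnett multiple comparison.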

[9] = test system: MLL-CBP immortalized murine bone marrow cells; assay: clonogenic growth and replating in methylcellulose; format: cell-based, mouse; conditions: more apparent upon re-plating
Outline: (§2)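 Methylcellulose colony formation with serial re-plating, using either MLL-CBP immortalized murine bone marrow progenitors or MLL-AF9 leukemic blasts treated with test compound. Colonies are expressed as mean percentage of vehicle-treated ±SD, n=2; ANOVA with Dunnett multiple comparison.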

[10] = test system: MOLM13 cells; assay: WST1 proliferation/survival assay, combination; format: cell-based, human; conditions: combination with doxorubicin
[11] = target: T1, CBP bromodomain; assay: temperature shift assay; format: binding
[12] = test system: SEM cells; assay: clonogenic growth in methylcellulose; format: cell-based, human; conditions: dose dependent
Outline: (§3)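 Human leukemic cell lines were plated in methylcellulose with different doses of test compound, and colony growth was scored. Counts are mean percentage of vehicle-treated ±SD, n=3; ANOVA with Dunnett multiple comparison.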

[13] = test system: 12 human cell lines that form visible colonies in methylcellulose; assay: clonogenic growth in methylcellulose, human leukemic cell line panel; format: cell-based; conditions: all 12 colony-forming human leukemic lines
[14] = target: p300 bromodomain (Homo sapiens, UniProt Q09472); assay: isothermal titration calorimetry; format: binding; conditions: read-out: dissociation constant (KD); ITC, in solution
p300 bromodomain, sequence (Q09472 1049-1156 limits assumed): as the sequence (Q92793 1085-1192 limits assumed) above, with N47S, V73I, F93Y, A98S counted along it

[15] = test system: KASUMI-1; assay: clonogenic growth in methylcellulose; format: cell-based, human; conditions: dose dependent
Outline: as §3

[16] = test system: KASUMI-1, MOLM13 and SEM cells; assay: WST1 proliferation/survival assay, single agents and combinations; format: cell-based, human; conditions: for activity alone in WST1 assay: single agent, different for each cell line
[17] = target: T1, CBP bromodomain; format: binding; conditions: read-out: dissociation constant (KD); ITC, in solution
[18] = test system: 41 other members of the human bromodomain family; assay: temperature shift assay, selectivity panel; format: binding; conditions: 41 other bromodomains
[19] = pharmacokinetic study; format: in vivo; conditions: mice
[20] = test system: primary blast cells from AML patients; assay: clonogenic growth of primary cells in methylcellulose; format: cell-based, human; conditions: five AML patients
Outline: (§4)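 Primary human cells were grown in methylcellulose with test compound: CD34+ cells from healthy donors (n=3) or AML patient blasts (n=5). Colonies and cell numbers are expressed as mean percentage of vehicle-treated ±SD; ANOVA with Dunnett. Morphology was assessed by Giemsa-Wright stain after DMSO or 5 µM treatment.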

[21] = target: T2, BRD4(2) (Homo sapiens, UniProt O60885); assay: temperature shift assay; format: binding; conditions: second bromodomain of BRD4
[22] = target: p300 (Homo sapiens, UniProt Q09472); assay: ChIP-PCR of p300 occupancy at TNFSF13B and ID2; format: cell-based; conditions: KASUMI-1, 3 µM
p300, sequence (Q09472 whole entry): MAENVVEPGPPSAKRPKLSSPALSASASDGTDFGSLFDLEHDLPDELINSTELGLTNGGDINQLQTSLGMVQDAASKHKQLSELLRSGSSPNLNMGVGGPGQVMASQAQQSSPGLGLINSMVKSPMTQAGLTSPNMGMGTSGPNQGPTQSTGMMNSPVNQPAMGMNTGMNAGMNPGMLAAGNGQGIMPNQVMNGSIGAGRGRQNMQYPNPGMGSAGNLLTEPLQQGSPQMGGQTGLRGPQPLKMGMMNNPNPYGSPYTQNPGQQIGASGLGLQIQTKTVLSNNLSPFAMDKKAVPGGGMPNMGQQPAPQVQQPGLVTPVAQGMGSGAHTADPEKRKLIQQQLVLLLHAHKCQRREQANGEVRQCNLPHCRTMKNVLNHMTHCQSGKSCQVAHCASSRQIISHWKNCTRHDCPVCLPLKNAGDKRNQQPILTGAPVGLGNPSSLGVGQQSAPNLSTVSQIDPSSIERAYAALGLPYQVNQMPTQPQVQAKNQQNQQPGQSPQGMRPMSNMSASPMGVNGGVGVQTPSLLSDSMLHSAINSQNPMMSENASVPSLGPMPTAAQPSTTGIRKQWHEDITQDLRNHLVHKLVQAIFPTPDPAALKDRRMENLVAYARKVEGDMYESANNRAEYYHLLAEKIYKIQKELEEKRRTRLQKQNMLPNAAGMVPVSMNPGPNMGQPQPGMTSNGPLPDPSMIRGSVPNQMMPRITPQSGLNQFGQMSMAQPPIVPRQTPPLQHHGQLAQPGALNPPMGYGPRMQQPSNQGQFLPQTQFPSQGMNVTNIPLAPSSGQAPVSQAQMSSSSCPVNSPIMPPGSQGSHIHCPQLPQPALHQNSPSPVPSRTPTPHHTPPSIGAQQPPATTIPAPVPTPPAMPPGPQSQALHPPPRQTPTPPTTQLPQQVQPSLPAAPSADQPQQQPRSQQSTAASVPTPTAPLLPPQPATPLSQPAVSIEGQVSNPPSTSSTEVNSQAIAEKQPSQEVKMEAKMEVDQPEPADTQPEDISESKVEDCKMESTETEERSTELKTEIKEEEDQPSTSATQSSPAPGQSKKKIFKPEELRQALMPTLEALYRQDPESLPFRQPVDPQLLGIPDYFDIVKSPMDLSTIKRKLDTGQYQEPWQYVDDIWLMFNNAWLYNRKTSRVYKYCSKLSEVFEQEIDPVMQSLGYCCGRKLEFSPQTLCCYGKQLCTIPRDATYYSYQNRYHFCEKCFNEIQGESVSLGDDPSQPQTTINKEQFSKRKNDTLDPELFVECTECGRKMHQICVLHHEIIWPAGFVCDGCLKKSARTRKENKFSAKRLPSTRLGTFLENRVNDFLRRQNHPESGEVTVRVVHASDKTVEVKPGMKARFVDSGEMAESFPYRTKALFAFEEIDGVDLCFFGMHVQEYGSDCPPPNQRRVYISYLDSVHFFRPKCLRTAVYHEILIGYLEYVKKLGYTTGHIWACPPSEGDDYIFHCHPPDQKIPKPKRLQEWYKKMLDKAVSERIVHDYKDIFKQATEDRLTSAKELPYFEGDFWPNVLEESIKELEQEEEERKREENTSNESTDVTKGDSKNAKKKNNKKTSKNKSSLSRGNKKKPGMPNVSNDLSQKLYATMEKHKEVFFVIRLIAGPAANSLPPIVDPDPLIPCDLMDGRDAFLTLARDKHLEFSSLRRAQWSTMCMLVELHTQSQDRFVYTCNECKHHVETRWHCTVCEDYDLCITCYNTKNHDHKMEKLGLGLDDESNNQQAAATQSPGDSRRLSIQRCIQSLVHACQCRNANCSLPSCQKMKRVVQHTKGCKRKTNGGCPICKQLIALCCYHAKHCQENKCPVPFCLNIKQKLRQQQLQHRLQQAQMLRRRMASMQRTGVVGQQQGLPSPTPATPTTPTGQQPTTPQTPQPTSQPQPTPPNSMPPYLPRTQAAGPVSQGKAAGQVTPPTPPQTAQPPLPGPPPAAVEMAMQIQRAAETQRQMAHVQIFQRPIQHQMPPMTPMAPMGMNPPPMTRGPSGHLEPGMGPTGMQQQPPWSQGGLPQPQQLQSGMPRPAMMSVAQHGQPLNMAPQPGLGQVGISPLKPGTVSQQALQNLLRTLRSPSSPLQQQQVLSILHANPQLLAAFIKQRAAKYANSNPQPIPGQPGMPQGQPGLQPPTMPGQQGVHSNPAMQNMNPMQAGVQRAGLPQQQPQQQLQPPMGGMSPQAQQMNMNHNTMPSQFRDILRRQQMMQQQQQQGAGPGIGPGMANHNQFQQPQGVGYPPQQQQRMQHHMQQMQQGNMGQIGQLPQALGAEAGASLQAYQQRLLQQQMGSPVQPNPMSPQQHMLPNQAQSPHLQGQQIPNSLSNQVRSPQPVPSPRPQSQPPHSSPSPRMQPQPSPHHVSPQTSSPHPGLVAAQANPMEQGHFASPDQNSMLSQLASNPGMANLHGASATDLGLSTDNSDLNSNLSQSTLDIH

[23] = test system: KASUMI-1 cells; assay: cell cycle analysis by flow cytometry; format: cell-based, human; conditions: day 2 and 3, more pronounced at day 6
[24] = test system: MLL-CBP immortalized murine bone marrow cells; assay: WST1 cytotoxicity assay; format: cell-based, mouse; conditions: significant cytotoxicity only at high concentrations and prolonged exposure
Outline: as §1

[25] = test system: peripheral CD34+ cells from healthy donors; assay: clonogenic growth of primary cells in methylcellulose; format: cell-based, human; conditions: three healthy donors
Outline: as §4

[26] = target: CBP (Homo sapiens, UniProt Q92793); conditions: BLI
CBP, sequence (Q92793 1085-1192 limits assumed): as the sequence (Q92793 1085-1192 limits assumed) above

[27] = target: T3, full-length CBP (Homo sapiens, UniProt Q92793); format: cell-based; conditions: GFP-tagged full-length CBP
T3 sequence (Q92793 whole entry): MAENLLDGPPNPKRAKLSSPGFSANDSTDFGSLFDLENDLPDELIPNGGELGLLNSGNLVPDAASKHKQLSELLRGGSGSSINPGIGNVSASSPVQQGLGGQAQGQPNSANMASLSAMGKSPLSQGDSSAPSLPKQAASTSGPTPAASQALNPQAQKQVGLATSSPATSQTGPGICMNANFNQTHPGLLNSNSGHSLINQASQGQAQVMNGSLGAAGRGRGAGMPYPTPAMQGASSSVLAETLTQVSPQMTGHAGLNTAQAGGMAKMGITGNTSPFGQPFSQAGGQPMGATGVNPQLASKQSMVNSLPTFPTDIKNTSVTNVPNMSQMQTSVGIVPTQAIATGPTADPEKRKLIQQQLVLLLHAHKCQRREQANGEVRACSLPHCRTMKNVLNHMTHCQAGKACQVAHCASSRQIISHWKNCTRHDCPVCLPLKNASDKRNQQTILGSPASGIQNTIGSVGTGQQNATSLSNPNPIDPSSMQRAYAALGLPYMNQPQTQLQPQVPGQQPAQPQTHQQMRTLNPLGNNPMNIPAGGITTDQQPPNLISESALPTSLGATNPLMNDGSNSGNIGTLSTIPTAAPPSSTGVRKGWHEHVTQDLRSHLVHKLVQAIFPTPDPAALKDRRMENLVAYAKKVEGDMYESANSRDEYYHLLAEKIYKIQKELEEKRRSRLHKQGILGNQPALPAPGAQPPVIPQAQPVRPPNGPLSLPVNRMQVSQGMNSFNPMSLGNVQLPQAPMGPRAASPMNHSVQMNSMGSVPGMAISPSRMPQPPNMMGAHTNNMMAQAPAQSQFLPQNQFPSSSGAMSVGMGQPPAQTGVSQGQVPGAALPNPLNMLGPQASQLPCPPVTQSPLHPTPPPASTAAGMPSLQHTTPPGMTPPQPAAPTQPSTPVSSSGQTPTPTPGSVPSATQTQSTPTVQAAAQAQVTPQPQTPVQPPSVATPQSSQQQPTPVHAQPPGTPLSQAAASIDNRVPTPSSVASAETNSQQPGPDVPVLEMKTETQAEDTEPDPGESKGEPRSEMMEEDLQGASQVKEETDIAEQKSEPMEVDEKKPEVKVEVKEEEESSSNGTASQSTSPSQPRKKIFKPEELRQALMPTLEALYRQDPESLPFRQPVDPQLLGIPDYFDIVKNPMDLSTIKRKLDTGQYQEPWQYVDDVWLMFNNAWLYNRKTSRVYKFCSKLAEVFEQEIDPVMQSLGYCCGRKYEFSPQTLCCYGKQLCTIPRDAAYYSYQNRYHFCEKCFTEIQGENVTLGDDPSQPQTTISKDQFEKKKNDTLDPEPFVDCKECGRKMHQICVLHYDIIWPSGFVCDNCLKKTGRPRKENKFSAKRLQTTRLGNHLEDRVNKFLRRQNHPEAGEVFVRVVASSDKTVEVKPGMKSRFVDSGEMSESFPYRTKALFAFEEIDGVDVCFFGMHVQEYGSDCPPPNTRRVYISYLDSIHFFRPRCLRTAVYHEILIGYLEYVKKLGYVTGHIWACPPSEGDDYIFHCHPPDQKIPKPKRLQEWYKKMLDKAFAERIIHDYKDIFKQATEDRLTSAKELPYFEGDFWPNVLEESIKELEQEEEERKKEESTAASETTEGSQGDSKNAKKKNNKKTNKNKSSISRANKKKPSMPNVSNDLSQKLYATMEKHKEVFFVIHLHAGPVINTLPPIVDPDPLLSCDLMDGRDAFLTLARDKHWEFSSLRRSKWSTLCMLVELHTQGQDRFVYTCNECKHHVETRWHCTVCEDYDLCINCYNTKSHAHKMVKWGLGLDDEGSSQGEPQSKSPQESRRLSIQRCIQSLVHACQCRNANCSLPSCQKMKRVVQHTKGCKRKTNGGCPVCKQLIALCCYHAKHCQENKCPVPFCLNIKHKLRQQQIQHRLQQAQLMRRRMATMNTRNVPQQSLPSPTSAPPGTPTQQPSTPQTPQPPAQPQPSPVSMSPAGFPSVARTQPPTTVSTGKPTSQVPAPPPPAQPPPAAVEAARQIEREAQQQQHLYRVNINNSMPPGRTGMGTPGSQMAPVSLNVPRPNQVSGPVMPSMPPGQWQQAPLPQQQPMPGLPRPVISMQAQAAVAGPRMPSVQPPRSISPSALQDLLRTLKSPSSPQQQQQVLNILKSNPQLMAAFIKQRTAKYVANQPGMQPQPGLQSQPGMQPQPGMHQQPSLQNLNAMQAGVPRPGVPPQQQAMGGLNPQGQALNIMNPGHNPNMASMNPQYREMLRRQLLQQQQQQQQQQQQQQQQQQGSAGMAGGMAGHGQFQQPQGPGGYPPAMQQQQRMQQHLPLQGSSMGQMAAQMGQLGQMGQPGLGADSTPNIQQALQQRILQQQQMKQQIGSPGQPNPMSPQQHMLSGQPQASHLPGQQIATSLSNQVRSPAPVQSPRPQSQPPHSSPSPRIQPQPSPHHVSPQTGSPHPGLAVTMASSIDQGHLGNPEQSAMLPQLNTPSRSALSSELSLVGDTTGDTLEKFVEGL

[28] = target: T3, full-length CBP; format: cell-based; conditions: NanoBRET dose response
[29] = test system: KASUMI-1 cells; assay: apoptosis, 7-AAD/AnnexinV staining; format: cell-based, human; conditions: prolonged exposure, day 5, liquid culture
[30] = target: BRD4(1) (Homo sapiens, UniProt O60885); assay: isothermal titration calorimetry; format: binding
[31] = test system: bromodomains of the BET family members; assay: BLI selectivity screen, panel of 42 bromodomains; format: binding; conditions: only BET family identified among 42 bromodomains
[32] = test system: MLL-AF9+ AML cells; assay: transplantation of pre-treated MLL-AF9+ AML cells into secondary recipients; format: in vivo, mice; conditions: cells pre-treated 5 µM 3 days; 5-50 x 10^3 cells transplanted
Outline: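 Leukemic blasts were taken from mice that developed AML after transplantation of bone marrow retrovirally expressing MLL-AF9. Blasts were treated ex vivo with 5 µM test compound or DMSO for 3 days. Limiting doses (50 000, 10 000, 5 000, 500 cells) went into irradiated syngeneic secondary recipients, n=4/5 per group. Disease-free survival was compared by log-rank (Mantel-Cox) test.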

[33] = target: full-length GFP-BRD4 (Homo sapiens, UniProt O60885); assay: NanoBRET, full-length BRD4; format: cell-based
[34] = test system: MOLM13; assay: clonogenic growth in methylcellulose; format: cell-based, human; conditions: dose dependent
Outline: as §3

[35] = target: T2, BRD4(2); assay: isothermal titration calorimetry; format: binding
[36] = target: α1A (Homo sapiens, UniProt P35348); conditions: both stereoisomers; low µM region
[37] = test system: primary murine MLL-AF9+ leukemic blasts; assay: clonogenic re-plating assay in methylcellulose; format: cell-based, mouse
Outline: as §2

[38] = target: H3K56ac peptide; assay: ITC

isolated CBP bromodomain, sequence (Q92793 1085-1192 limits assumed): as the sequence (Q92793 1085-1192 limits assumed) above

Compound: CC1=NN(c2ccc(C(=O)O)cc2)C(=O)/C1=C\c1ccc(-c2cc(C)c(C)cc2[N+](=O)[O-])o1 [C646]
- HAT inhibitory activity [1]: low µM activity

Compound: CCC(=O)N1CCOc2c(cc(-c3ccc(OC)c(OC)c3)cc2OC[C@H]2CCCN(C)C2)C1 [I-CBP112]
- IC50 [2]: 0.6 ± 0.05 µM
- interaction in selectivity panel [3]: weak interaction
- IC50 [4]: 0.17 µM
- estimated stem cell frequency [5]: significant decrease and 1/13
- c-Kit/CD117 expression [6]: slightly decreased
- granulocyte marker Gr-1 expression [6]: slightly decreased
- expression level of CCL2 [7]: no effect
- expression level of Selectin (CD62) [7]: no effect
- expression of IL10 [7]: down-regulated
- expression of VCAM1/CD106 [7]: down-regulated
- secreted IgG [7]: up-regulated
- cytotoxicity [8]: without significant cytotoxicity
- clonogenic growth [9]: significantly reduced
- synergism [10]: less pronounced
- ΔTm (stabilization of melting temperature) [11]: 7.8 ºC
- clonogenic growth [12]: significantly impaired
- clonogenic growth [13]: significantly reduced
- Kd [14]: 0.167 ± 0.008 µM
- clonogenic growth [15]: significantly impaired
- synergy (Chou-Talalay) ([16]; combination with JQ1): strong synergy
- synergy (Chou-Talalay) ([16]; combination with doxorubicin, except MOLM13): strong synergy
- Kd [17]: 0.151 ± 0.006 µM
- ΔTm values [18]: low
- AUC ([19]; IP 3 mg/kg): 384 ng/h/mL
- half-life ([19]; IP 3 mg/kg): 36 ± 6 min
- mean Cmax ([19]; IP 3 mg/kg): 0.59 µg/mL
- bioavailability F% ([19]; IP vs IV, (AUCt/Dip)/(AUC∞/Div)): 114 ± 63%
- blood clearance ([19]; IV 1.2 mg/kg): high
- volume distribution ([19]; IV 1.2 mg/kg): moderate
- Cmax ([19]; read-out: mean Cmax, IP 3 mg/kg, n=3): 1.26 ± 0.74 µM
- number of colonies and cells in MC [20]: dose dependent reduction
- ΔTm [21]: 0.6 °C
- displacement of p300 from chromatin ([22]; 8h): did not see significant displacement
- p300 occupancy ([22]; 4 days, vs DMSO): increased p300 occupancy
- cell cycle effect [23]: prominent G1 arrest
- cell survival [24]: did not affect cell survival
- colony number in MC [25]: did not affect
- Kd [26]: 0.142 µM
- FRAP recovery times [27]: did not lead to decreased recovery times
- effect on recruitment of full-length CBP to chromatin [28]: no significant effect
- apoptosis [29]: signs of apoptosis
- fold selectivity ([30]; CBP over BRD4(1), from ITC KDs): 37 fold
- Kd ([30]; ITC): 5.6 µM
- off-target activity in BLI screen [31]: weak off-target activity
- time of disease development in recipient mice [32]: significantly later
- displacement of full-length BRD4 [33]: No displacement
- clonogenic growth [34]: significantly impaired
- fold selectivity ([35]; CBP over BRD4(2), from ITC KDs): 132 fold
- Kd ([35]; ITC): 20 µM
- interaction in selectivity panel [36]: weak interaction
- self-renewal in clonogenic re-plating [37]: significantly impaired

Compound: Cc1sc2c(c1C)C(c1ccc(Cl)cc1)=N[C@@H](CC(=O)OC(C)(C)C)c1nnc(C)n1-2 [JQ1, reference compound]
- expression of IL10 [7]: down-regulated
- expression of VCAM1/CD106 [7]: down-regulated
- secreted IgG [7]: strongly down-regulated
- activity alone in WST1 assay [16]: low nM activity

Compound: COc1cccc2c1C(=O)c1c(O)c3c(c(O)c1C2=O)C[C@@](O)(C(=O)CO)C[C@@H]3O[C@H]1C[C@H](N)[C@H](O)[C@H](C)O1 [doxorubicin, reference compound]
- activity alone in WST1 assay [16]: low nM activity

Compound: CBP bromodomain (domain or fragment)
- Kd [38]: 13.8 µM

Reference: paper PMC4948672 (Cancer research, 2015)
